Among the data in ChEMBL document CHEMBL1144720, “Diarylheptanoids and a monoterpenoid from the rhizomes of Zingiber officinale: antioxidant and cytoprotective properties” (J Nat Prod, 2008) are Activity and IC50 values, retold here.

One data set has as its system KB. In words: Cytotoxicity against human KB cells after 3 to 5 days by MTT assay. The data set is classed as functional, cell-based.
Data set [1] has as its system Hepatocyte. Put plainly: Cytotoxicity against rat hepatocytes upto 100 uM after 48 hrs. The data set is classed as cell-based. The essentials:
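Primary cultured rat hepatocytes incubated with compounds up to 100 µM for 48 h to check cytotoxicity.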

A short description of data set [2]: Antioxidant activity assessed as superoxide radical anion scavenging activity. The class given is functional. In a few lines: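 In vitro superoxide scavenging: superoxide generated by phenazine methosulfate–NADH system, detected as reduced nitroblue tetrazolium absorbance at 560 nm; dose–response used to derive IC50.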
Data set [3] has as its system Liver. In words: Antioxidant activity in BALB/c mouse liver microsomes assessed as inhibition of free radical-induced lipid peroxidation after 60 mins. The data set is classed as functional, Microsome. The conditions noted are these: 1 h. In a few lines:
(§1)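 Mouse liver microsomes subjected to free radical-induced lipid peroxidation; formation of lipid peroxides measured with compounds over a concentration range, IC50 derived; mean ± SEM, n = 4.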

For data set [4], the system named is Hepatocyte. Put plainly: Antioxidant activity against tert-butyl hydroperoxide-induced oxidative stress in Sprague-Dawley rat hepatocytes at 100 uM after 24 hrs by lactate dehydrogenase assay. The class given is functional, cell-based. The essentials:
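Primary rat hepatocyte cultures pretreated with compounds for 24 h, compounds removed, then exposed to tert-butyl hydroperoxide; cell damage read as lactate dehydrogenase leakage into culture medium; mean ± SEM, n = 4.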

The test system of data set [5] is Liver. Put plainly: Antioxidant activity in BALB/c mouse liver microsomes assessed as complete inhibition of free radical-induced lipid peroxidation at 40 uM after 60 mins. The data set is classed as functional. As to conditions: Microsome. The essentials: as §1
Data set [6] concerns Liver. Put plainly: Antioxidant activity in BALB/c mouse liver microsomes assessed as complete inhibition of free radical-induced lipid peroxidation at 20 uM after 60 mins. The class given is functional. The conditions noted are these: Microsome. In a few lines:
as §1

Activity calls are given as the source filed them. The calls are words filed in the database; no cut-off is given here.

As for `COc1cc(CCC(=O)CC(O)CCc2cc(O)c(O)c(OC)c2)ccc1O` (stereo not given), the values for the Activity entry in the data set with KB and in the data set on Hepatocyte [1] were “Not toxic” and “Non-toxic”, respectively.
In the case of `COc1cc([C@@H]2C[C@@H](O)C[C@H](CCc3ccc(O)c(O)c3)O2)cc(O)c1O`, the Activity result was “Not toxic” in the data set on KB and “Non-toxic” in the data set with Hepatocyte [1]. Further, the IC50 in data set [2] came out at 39.9 µM; with Liver [3], 21.9 µM. Besides, the result in the data set on Hepatocyte [4] and with Liver [5] was Active.
As to `COc1cc(CCC(=O)CC(O)CCc2ccc(O)c(O)c2)ccc1O` (stereo not given), the Activity entry is “Not toxic” in the data set on KB and “Non-toxic” in the data set with Hepatocyte [1]. Moreover, the results for the IC50 (in data set [2]; in the data set with Liver [3]) were 36.4 µM and 17.1 µM, respectively. The outcome in the data set on Hepatocyte [4] and with Liver [6] was Active.
As to `COc1cc(CCC(O)CC(=O)CCc2cc(O)c(O)c(OC)c2)ccc1O` (stereo not given), the Activity entry in the data set on KB is “Not toxic”; in the data set with Hepatocyte [1], “Non-toxic”.
On to `COc1cc([C@@H]2C[C@H](O)C[C@H](CCc3ccc(O)cc3)O2)cc(O)c1O`, for which the values for the IC50 (in data set [2]; in the data set on Liver [3]) were 48.1 µM and 27.9 µM, respectively. For the same compound, the result with Hepatocyte [4] and with Liver [5] was Active.
